Assays:
Enterococcus faecium [1] = assay: Antibacterial activity against vancomycin-resistant Enterococcus faecium 987 after 24 hrs; details: Enterococcus faecium, 987, 24 h
Staphylococcus aureus [2] = assay: Antibacterial activity against vancomycin intermediate Staphylococcus aureus after 24 hrs; assay type: functional
How it was run: (§1)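 Broth microdilution in cation-adjusted Mueller Hinton II broth, inoculum 1 × 10^6 CFU/mL. Inoculum was added 1:1 to twofold serial compound dilutions in triplicate wells. Plates were incubated 24 h at 37 °C. MIC was taken as the lowest dilution giving complete growth inhibition. Strains: wild type ATCC 6538P, Mu50 ATCC 700699, MRSA ATCC 43300.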

Staphylococcus aureus [3] = assay: Antibacterial activity against methicillin-resistant Staphylococcus aureus ATCC 43300 after 24 hrs; assay type: functional; details: ATCC 43300, 24 h
How it was run: as §1

Enterococcus faecium [4] = assay: Antibacterial activity against vancomycin-resistant Enterococcus faecium 243 after 24 hrs; details: Enterococcus faecium, 243, 24 h
Enterococcus faecium [5] = assay: Antibacterial activity against vancomycin-resistant Enterococcus faecium 449 after 24 hrs; details: Enterococcus faecium, 449, 24 h
Staphylococcus aureus [6] = assay: Antibacterial activity against methicillin sensitive Staphylococcus aureus after 24 hrs; assay type: functional
How it was run: as §1

Staphylococcus aureus [7] = assay: Antibacterial activity against Staphylococcus aureus 6538P after 24 hrs; assay type: functional
How it was run: (§2)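 Micro-broth dilution in cation-adjusted Mueller Hinton II broth, inoculum 1 × 10^6 CFU per mL, added to triplicate wells of twofold serially diluted compound. Incubated 24 h at 37 °C. MIC taken as the lowest dilution giving complete growth inhibition.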

Enterococcus faecium [8] = assay: Antibacterial activity against vancomycin-resistant clinical isolate Enterococcus faecium after 24 hrs; assay type: functional
Enterococcus faecium [9] = assay: Antibacterial activity against vancomycin-resistant Enterococcus faecium 820 after 24 hrs; details: Enterococcus faecium, 820, 24 h
Enterococcus faecium [10] = assay: Antibacterial activity against vancomycin sensitive clinical isolate Enterococcus faecium after 24 hrs; assay type: functional
[11] = system: Staphylococcus epidermidis; assay: Antibacterial activity against Staphylococcus epidermidis ATCC 700562 after 24 hrs; assay type: functional; details: ATCC 700562, 24 h
How it was run: as §2

CC(C)CCOc1ccc2ccccc2c1-c1c(OCC(=O)N[C@H](CCCCN)C(=O)N[C@@H](CCCNC(=N)N)C(=O)N[C@H](CC(C)C)C(=O)OCc2ccccc2)ccc2ccccc12.Cl.Cl
MIC (Enterococcus faecium [1]): 15.6 µg/mL
MIC (Staphylococcus aureus [2]): 6 µg/mL
MIC (Staphylococcus aureus [3]): 6 µg/mL
MIC (Enterococcus faecium [4]): 15.6 µg/mL
MIC (Enterococcus faecium [5]): 15.6 µg/mL
MIC (Staphylococcus aureus [6]): 6 µg/mL
MIC (Staphylococcus aureus [7]): 3.9 µg/mL
MIC (Enterococcus faecium [8]): 2 µg/mL
MIC (Enterococcus faecium [9]): 7.8 µg/mL
MIC (Enterococcus faecium [10]): 16 µg/mL
MIC [11]: 3 µg/mL

Source: ChEMBL document CHEMBL1156988, “Synthesis and antibacterial studies of binaphthyl-based tripeptoids. Part 1” (2010)
